Measured values from ChEMBL document CHEMBL1828568, “Novel imaging agents for β-amyloid plaque based on the N-benzoylindole core” (Bioorg Med Chem Lett, 2011).
pKi: −log10 of the molar value.

What was measured:
[1] = Displacement of [125I]TZDM from amyloid beta (1 to 40) aggregates after 2 hrs by gamma counting
How it was run: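 Competition binding against [125I]TZDM as radiolabeled standard, using Aβ1–40 aggregates; run in triplicate, results as mean ± SD.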

Spleen [2] = test: Biodistribution in Kunming mouse spleen at 1 uCi, iv after 15 mins by gamma counting; type: ADME, organism-based; details: in vivo, 0.25 h
How it was run: (§1)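 125I-labeled tracer given intravenously to normal mice. Organs and blood were sampled at 2, 15, 30, 60, 120 and 240 min after injection. Uptake is expressed as % ID/g, averaged over 5 mice ± SD.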

Kidney [3] = test: Biodistribution in Kunming mouse kidney at 1 uCi, iv after 2 mins by gamma counting; type: ADME, organism-based; details: in vivo; how it was run: as §1
Liver [4] = test: Biodistribution in Kunming mouse liver at 1 uCi, iv after 15 mins by gamma counting; type: ADME, organism-based; details: in vivo, 0.25 h; how it was run: as §1
Spleen [5] = test: Biodistribution in Kunming mouse spleen at 1 uCi, iv after 30 mins by gamma counting; type: ADME, organism-based; details: in vivo, 0.5 h; how it was run: as §1
Muscle tissue [6] = test: Biodistribution in Kunming mouse muscle at 1 uCi, iv after 2 mins by gamma counting; type: ADME, organism-based; details: in vivo; how it was run: as §1
Heart [7] = test: Biodistribution in Kunming mouse heart at 1 uCi, iv after 240 mins by gamma counting; type: ADME, organism-based; details: in vivo, 4 h; how it was run: as §1
Muscle tissue [8] = test: Biodistribution in Kunming mouse muscle at 1 uCi, iv after 15 mins by gamma counting; type: ADME, organism-based; details: in vivo, 0.25 h; how it was run: as §1
Blood [9] = test: Biodistribution in Kunming mouse blood at 1 uCi, iv after 240 mins by gamma counting; type: ADME, organism-based; details: in vivo, 4 h; how it was run: as §1
Liver [10] = test: Biodistribution in Kunming mouse liver at 1 uCi, iv after 2 mins by gamma counting; type: ADME, organism-based; details: in vivo; how it was run: as §1
Lung [11] = test: Biodistribution in Kunming mouse lung at 1 uCi, iv after 240 mins by gamma counting; type: ADME, organism-based; details: in vivo, 4 h; how it was run: as §1
Stomach [12] = test: Biodistribution in Kunming mouse stomach assessed per organ at 1 uCi, iv after 30 mins by gamma counting; type: ADME, organism-based; details: in vivo, 0.5 h
How it was run: (§2)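 Radioiodinated tracers given intravenously to normal mice; organs taken at 2, 15, 30, 60, 120 and 240 min after injection. Uptake expressed as % ID/g, mean ± SD of 5 mice; stomach values carry a table footnote.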

Liver [13] = test: Biodistribution in Kunming mouse liver at 1 uCi, iv after 30 mins by gamma counting; type: ADME, organism-based; details: in vivo, 0.5 h; how it was run: as §1
Blood [14] = test: Biodistribution in Kunming mouse blood at 1 uCi, iv after 15 mins by gamma counting; type: ADME, organism-based; details: in vivo, 0.25 h; how it was run: as §1
Heart [15] = test: Biodistribution in Kunming mouse heart at 1 uCi, iv after 2 mins by gamma counting; type: ADME, organism-based; details: in vivo; how it was run: as §1
Kidney [16] = test: Biodistribution in Kunming mouse kidney at 1 uCi, iv after 240 mins by gamma counting; type: ADME, organism-based; details: in vivo, 4 h; how it was run: as §1
Blood [17] = test: Biodistribution in Kunming mouse blood at 1 uCi, iv after 60 mins by gamma counting; type: ADME, organism-based; details: in vivo, 1 h; how it was run: as §1
Lung [18] = test: Biodistribution in Kunming mouse lung at 1 uCi, iv after 60 mins by gamma counting; type: ADME, organism-based; details: in vivo, 1 h; how it was run: as §1
Stomach [19] = test: Biodistribution in Kunming mouse stomach assessed per organ at 1 uCi, iv after 60 mins by gamma counting; type: ADME, organism-based; details: in vivo, 1 h; how it was run: as §2
Brain [20] = test: Biodistribution in Kunming mouse brain at 1 uCi, iv after 2 mins by gamma counting; type: ADME, organism-based; details: in vivo; how it was run: as §1
Blood [21] = test: Biodistribution in Kunming mouse blood at 1 uCi, iv after 120 mins by gamma counting; type: ADME, organism-based; details: in vivo, 2 h; how it was run: as §1
[22] = Octanol-phosphate buffer partition coefficient, log D of the compound at pH 7.4; type: physicochemical
How it was run: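 Radioiodinated tracer partitioned between n-octanol and PBS at pH 7.4; log D reported as mean ± SD.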

Lung [23] = test: Biodistribution in Kunming mouse lung at 1 uCi, iv after 120 mins by gamma counting; type: ADME, organism-based; details: in vivo, 2 h; how it was run: as §1
Spleen [24] = test: Biodistribution in Kunming mouse spleen at 1 uCi, iv after 120 mins by gamma counting; type: ADME, organism-based; details: in vivo, 2 h; how it was run: as §1
Stomach [25] = test: Biodistribution in Kunming mouse stomach assessed per organ at 1 uCi, iv after 15 mins by gamma counting; type: ADME, organism-based; details: in vivo, 0.25 h; how it was run: as §2
Stomach [26] = test: Biodistribution in Kunming mouse stomach assessed per organ at 1 uCi, iv after 120 mins by gamma counting; type: ADME, organism-based; details: in vivo, 2 h; how it was run: as §2
Liver [27] = test: Biodistribution in Kunming mouse liver at 1 uCi, iv after 60 mins by gamma counting; type: ADME, organism-based; details: in vivo, 1 h; how it was run: as §1
Liver [28] = test: Biodistribution in Kunming mouse liver at 1 uCi, iv after 240 mins by gamma counting; type: ADME, organism-based; details: in vivo, 4 h; how it was run: as §1
Muscle tissue [29] = test: Biodistribution in Kunming mouse muscle at 1 uCi, iv after 60 mins by gamma counting; type: ADME, organism-based; details: in vivo, 1 h; how it was run: as §1
Kidney [30] = test: Biodistribution in Kunming mouse kidney at 1 uCi, iv after 120 mins by gamma counting; type: ADME, organism-based; details: in vivo, 2 h; how it was run: as §1
Heart [31] = test: Biodistribution in Kunming mouse heart at 1 uCi, iv after 30 mins by gamma counting; type: ADME, organism-based; details: in vivo, 0.5 h; how it was run: as §1
Kidney [32] = test: Biodistribution in Kunming mouse kidney at 1 uCi, iv after 30 mins by gamma counting; type: ADME, organism-based; details: in vivo, 0.5 h; how it was run: as §1
Brain [33] = test: Biodistribution in Kunming mouse brain at 1 uCi, iv after 15 mins by gamma counting; type: ADME, organism-based; details: in vivo, 0.25 h; how it was run: as §1
Spleen [34] = test: Biodistribution in Kunming mouse spleen at 1 uCi, iv after 240 mins by gamma counting; type: ADME, organism-based; details: in vivo, 4 h; how it was run: as §1
Spleen [35] = test: Biodistribution in Kunming mouse spleen at 1 uCi, iv after 60 mins by gamma counting; type: ADME, organism-based; details: in vivo, 1 h; how it was run: as §2
Brain [36] = test: Biodistribution in Kunming mouse brain at 1 uCi, iv after 60 mins by gamma counting; type: ADME, organism-based; details: in vivo, 1 h; how it was run: as §1
Blood [37] = test: Biodistribution in Kunming mouse blood at 1 uCi, iv after 2 mins by gamma counting; type: ADME, organism-based; details: in vivo; how it was run: as §1
Heart [38] = test: Biodistribution in Kunming mouse heart at 1 uCi, iv after 15 mins by gamma counting; type: ADME, organism-based; details: in vivo, 0.25 h; how it was run: as §1
Liver [39] = test: Biodistribution in Kunming mouse liver at 1 uCi, iv after 120 mins by gamma counting; type: ADME, organism-based; details: in vivo, 2 h; how it was run: as §1
Brain [40] = test: Biodistribution in Kunming mouse brain at 1 uCi, iv after 30 mins by gamma counting; type: ADME, organism-based; details: in vivo, 0.5 h; how it was run: as §1
Heart [41] = test: Biodistribution in Kunming mouse heart at 1 uCi, iv after 60 mins by gamma counting; type: ADME, organism-based; details: in vivo, 1 h; how it was run: as §1
Kidney [42] = test: Biodistribution in Kunming mouse kidney at 1 uCi, iv after 15 mins by gamma counting; type: ADME, organism-based; details: in vivo, 0.25 h; how it was run: as §1
Blood [43] = test: Biodistribution in Kunming mouse blood at 1 uCi, iv after 30 mins by gamma counting; type: ADME, organism-based; details: in vivo, 0.5 h; how it was run: as §1
Muscle tissue [44] = test: Biodistribution in Kunming mouse muscle at 1 uCi, iv after 240 mins by gamma counting; type: ADME, organism-based; details: in vivo, 4 h; how it was run: as §1
Brain [45] = test: Biodistribution in Kunming mouse brain at 1 uCi, iv after 120 mins by gamma counting; type: ADME, organism-based; details: in vivo, 2 h; how it was run: as §1
Kidney [46] = test: Biodistribution in Kunming mouse kidney at 1 uCi, iv after 60 mins by gamma counting; type: ADME, organism-based; details: in vivo, 1 h; how it was run: as §1
Muscle tissue [47] = test: Biodistribution in Kunming mouse muscle at 1 uCi, iv after 30 mins by gamma counting; type: ADME, organism-based; details: in vivo, 0.5 h; how it was run: as §1
Stomach [48] = test: Biodistribution in Kunming mouse stomach assessed per organ at 1 uCi, iv after 2 mins by gamma counting; type: ADME, organism-based; details: in vivo; how it was run: as §2
Lung [49] = test: Biodistribution in Kunming mouse lung at 1 uCi, iv after 2 mins by gamma counting; type: ADME, organism-based; details: in vivo; how it was run: as §1
Spleen [50] = test: Biodistribution in Kunming mouse spleen at 1 uCi, iv after 2 mins by gamma counting; type: ADME, organism-based; details: in vivo; how it was run: as §1
Lung [51] = test: Biodistribution in Kunming mouse lung at 1 uCi, iv after 30 mins by gamma counting; type: ADME, organism-based; details: in vivo, 0.5 h; how it was run: as §1
Lung [52] = test: Biodistribution in Kunming mouse lung at 1 uCi, iv after 15 mins by gamma counting; type: ADME, organism-based; details: in vivo, 0.25 h; how it was run: as §1
Brain [53] = test: Biodistribution in Kunming mouse brain at 1 uCi, iv after 240 mins by gamma counting; type: ADME, organism-based; details: in vivo, 4 h; how it was run: as §1
Stomach [54] = test: Biodistribution in Kunming mouse stomach assessed per organ at 1 uCi, iv after 240 mins by gamma counting; type: ADME, organism-based; details: in vivo, 4 h; how it was run: as §2
Heart [55] = test: Biodistribution in Kunming mouse heart at 1 uCi, iv after 120 mins by gamma counting; type: ADME, organism-based; details: in vivo, 2 h; how it was run: as §1
Muscle tissue [56] = test: Biodistribution in Kunming mouse muscle at 1 uCi, iv after 120 mins by gamma counting; type: ADME, organism-based; details: in vivo, 2 h; how it was run: as §1

COc1ccc2c(ccn2C(=O)/C=C/c2ccccc2)c1
pKi [1]: 7.17

O=C(/C=C/c1ccccc1)n1ccc2cc(Br)ccc21
pKi [1]: 7.72

O=C(/C=C/c1ccccc1)n1ccc2cc([125I])ccc21
Drug uptake (Spleen [2]): 2.44 % ID/g
Drug uptake (Kidney [3]): 11.22 % ID/g
Drug uptake (Liver [4]): 7.73 % ID/g
Drug uptake (Spleen [5]): 1.71 % ID/g
Drug uptake (Muscle tissue [6]): 3.97 % ID/g
Drug uptake (Heart [7]): 0.61 % ID/g
Drug uptake (Muscle tissue [8]): 2.47 % ID/g
Drug uptake (Blood [9]): 1.07 % ID/g
Drug uptake (Liver [10]): 15.89 % ID/g
Drug uptake (Lung [11]): 1.27 % ID/g
Drug uptake (Stomach [12]): 1.72 %ID
Drug uptake (Liver [13]): 6.48 % ID/g
Drug uptake (Blood [14]): 3.91 % ID/g
Drug uptake (Heart [15]): 10.72 % ID/g
Drug uptake (Kidney [16]): 2.22 % ID/g
Drug uptake (Blood [17]): 2.88 % ID/g
Drug uptake (Lung [18]): 2.66 % ID/g
Drug uptake (Stomach [19]): 2.08 %ID
Drug uptake (Brain [20]): 2 % ID/g
Drug uptake (Blood [21]): 1.61 % ID/g
logD [22]: 2.53
Drug uptake (Lung [23]): 2.1 % ID/g
Drug uptake (Spleen [24]): 0.63 % ID/g
Drug uptake (Stomach [25]): 1.52 %ID
Drug uptake (Stomach [26]): 2.29 %ID
Drug uptake (Liver [27]): 4.09 % ID/g
Drug uptake (Liver [28]): 2.23 % ID/g
Drug uptake (Muscle tissue [29]): 1.06 % ID/g
Drug uptake (Kidney [30]): 3.54 % ID/g
Drug uptake (Heart [31]): 2.07 % ID/g
Drug uptake (Kidney [32]): 10.16 % ID/g
Drug uptake (Brain [33]): 1.98 % ID/g
Drug uptake (Spleen [34]): 0.59 % ID/g
Drug uptake (Spleen [35]): 1.85 % ID/g
Drug uptake (Brain [36]): 0.77 % ID/g
Drug uptake (Blood [37]): 14.13 % ID/g
Drug uptake (Heart [38]): 2.9 % ID/g
Drug uptake (Liver [39]): 4.86 % ID/g
Drug uptake (Brain [40]): 1.57 % ID/g
Drug uptake (Heart [41]): 1.53 % ID/g
Drug uptake (Kidney [42]): 9.68 % ID/g
Drug uptake (Blood [43]): 3.75 % ID/g
Drug uptake (Muscle tissue [44]): 0.19 % ID/g
Drug uptake (Brain [45]): 0.33 % ID/g
Drug uptake (Kidney [46]): 6.14 % ID/g
Drug uptake (Muscle tissue [47]): 2.06 % ID/g
Drug uptake (Stomach [48]): 1.09 %ID
Drug uptake (Lung [49]): 14.5 % ID/g
Drug uptake (Spleen [50]): 4.08 % ID/g
Drug uptake (Lung [51]): 4.88 % ID/g
Drug uptake (Lung [52]): 6.73 % ID/g
Drug uptake (Brain [53]): 0.17 % ID/g
Drug uptake (Stomach [54]): 1.3 %ID
Drug uptake (Heart [55]): 0.99 % ID/g
Drug uptake (Muscle tissue [56]): 0.84 % ID/g
